Assay [1] addresses T1, Aldo-keto reductase family 1 member C2 (Homo sapiens) (UniProt P52895).
T1 sequence (whole entry): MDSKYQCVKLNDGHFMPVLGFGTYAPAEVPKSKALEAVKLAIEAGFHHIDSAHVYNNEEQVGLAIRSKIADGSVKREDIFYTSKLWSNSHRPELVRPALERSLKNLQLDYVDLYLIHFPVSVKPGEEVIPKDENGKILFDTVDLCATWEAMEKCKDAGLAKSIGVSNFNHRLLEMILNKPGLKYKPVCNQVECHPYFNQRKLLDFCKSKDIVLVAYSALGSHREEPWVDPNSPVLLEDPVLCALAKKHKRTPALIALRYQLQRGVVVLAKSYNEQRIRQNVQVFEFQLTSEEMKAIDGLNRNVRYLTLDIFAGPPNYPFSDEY
The experiment in a line: Inhibition of recombinant AKR1C2 (unknown origin) assessed as decrease in oxidation of 1-acenaphthenol substrate at 100 uM by spectrophotometric analysis. The procedure, abridged:
(§1)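 Single-point screen at 100 μM compound. Recombinant enzyme oxidizes 1-acenaphthenol with 2.3 mM NAD⁺ in 100 mM phosphate buffer pH 9.0, 0.005% Triton X-114, 5% DMSO. AKR1C1: 30 μM substrate (Km), 0.3 μM enzyme. AKR1C2: 50 μM substrate (Km), 0.2 μM enzyme. NADH formation read at 340 nm from initial velocities. Result given as % inhibition.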

The target of assay [2] is T2, Aldo-keto reductase family 1 member C1 (Homo sapiens) (UniProt Q04828).
T2 sequence (whole entry): T1 sequence (whole entry) with V38T, H47R, V54L, S87C, M151V, H170R, L172Q
The experiment in a line: Inhibition of human recombinant AKR1C1 expressed in Escherichia coli assessed as decrease in oxidation of 1-acenaphthenol substrate at 100 uM by spectrophotometric analysis. Put shortly: as §1

In assay [3] the target is T3, Aldo-keto reductase family 1 member C1 (Homo sapiens, UniProt Q04828).
T3 sequence (Q04828 whole entry): T1 sequence (whole entry) with V38T, H47R, V54L, S87C, M151V, H170R, L172Q
As to the kind of experiment: Inhibition of human recombinant AKR1C1 expressed in Escherichia coli assessed as decrease in oxidation of 1-acenaphthenol substrate by spectrophotometric analysis. Put shortly: (§2)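 IC50 measured for compounds giving over 50% inhibition at 100 μM. Assay uses 1-acenaphthenol oxidation with 2.3 mM NAD⁺ in pH 9.0 100 mM phosphate buffer with 0.005% Triton X-114 and 5% DMSO. AKR1C1 runs at 30 μM substrate and 0.3 μM enzyme; AKR1C2 at 50 μM substrate and 0.2 μM enzyme. Initial rates come from NADH at 340 nm. IC50 is read from log[inhibitor] versus % inhibition plots.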

In assay [4] the target is T4, Aldo-keto reductase family 1 member C3 (Homo sapiens, UniProt P42330).
T4 sequence (P42330 whole entry): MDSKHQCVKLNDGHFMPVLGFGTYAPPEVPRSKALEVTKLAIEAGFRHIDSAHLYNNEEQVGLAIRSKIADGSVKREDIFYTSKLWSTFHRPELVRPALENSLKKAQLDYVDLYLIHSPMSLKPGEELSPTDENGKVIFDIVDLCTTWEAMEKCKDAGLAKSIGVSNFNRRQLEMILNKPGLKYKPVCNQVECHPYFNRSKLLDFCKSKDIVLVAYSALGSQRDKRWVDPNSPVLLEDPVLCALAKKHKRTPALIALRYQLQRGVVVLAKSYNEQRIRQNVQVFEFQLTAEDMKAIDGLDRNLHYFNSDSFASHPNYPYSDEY
As to the kind of experiment: Inhibition of recombinant AKR1C3 (unknown origin) assessed as decrease in oxidation of 1-acenaphthenol substrate by spectrophotometric analysis.

The target in assay [5] is T5, Aldo-keto reductase family 1 member C2 (Homo sapiens, UniProt P52895).
T5 sequence (P52895 whole entry): T1 sequence (whole entry)
As to the kind of experiment: Inhibition of recombinant AKR1C2 (unknown origin) assessed as decrease in oxidation of 1-acenaphthenol substrate by spectrophotometric analysis. Put shortly:
as §2

Changes are numbered by the printed parent chain.

As usually defined, the inhibition is how much of the control response was suppressed. In general, IC50 refers to the concentration at which inhibition is half-maximal.

Regarding `CS(=O)(=O)c1ccc(/C=C(/C(=O)O)c2ccccc2)cc1`, the inhibition worked out at 61.4% in assay [1] and 77.6% in assay [2]. The IC50 in assay [3] was 30.8 µM; in assay [4] it was 139 µM; in assay [5], 34.4 µM.
On the same counts, the results for `CSc1ccc(/C=C(/C(=O)O)c2cccc(Cl)c2)cc1` are 78.3%, 81.7%, 19.1 µM, 17 µM and 20.8 µM.

The record behind these values is ChEMBL document CHEMBL2331309, “2,3-Diarylpropenoic acids as selective non-steroidal inhibitors of type-5 17β-hydroxysteroid dehydrogenase (AKR1C3)” (Eur J Med Chem, 2013).
